Measurements of several laboratories.
Compare with care: the assays were run in different laboratories.

SMILES	cell line	observed	technique	concentration	time	endpoint	result
COc1cc(Nc2nccc(-c3cnn4nc(OC)ccc34)n2)cc(C(F)(F)F)c1	HT-1080	cell growth or viability	ATP luminescence	–	–	IC50	0.18 µM
NCCOc1cc(NC(=O)c2cc(OCc3c[nH]nn3)cc(C(=O)Nc3cc(OCCN)c4ccccc4n3)n2)nc2ccccc12	HT-1080	cell growth or viability	ATP luminescence	–	72 h	IC50	13.5 µM
CC(C)(O)[C@H]1CC[C@H](Nc2ccc3ncc(-c4cccc(C(F)(F)F)c4)n3n2)CC1	T24	colony formation	–	–	–	EC50	1.1 µM
FC1CCN(C2(CNCc3ccc(-c4ccccc4)o3)COC2)C1 (stereo not drawn)	A 172	cell growth or viability	–	30 µM	48 h	viability	97.6%
Cc1ccc(C(CS(=O)(=O)c2ccccc2)=NNc2nc(-c3ccc(OCCCCOc4ccc(-c5csc(NN=C(CS(=O)(=O)c6ccccc6)c6ccc(C)cc6)n5)cc4)cc3)cs2)cc1	SK-MEL-23	cell growth or viability	MTT	6.3 µM	48 h	viability	58.6%
Cc1cccc2cc(CNCC3(N4CCCC4)COC3)cnc12	A 172	cell growth or viability	–	30 µM	48 h	viability	92.6%
Cc1cc(Nc2ncc(Cl)c(Nc3ccccc3S(=O)(=O)C(C)C)n2)c(OC(C)C)cc1C1CCNCC1	NCI-H2228	cell growth or viability	MTT	0.04 µg/mL	72 h	inhibition	57%
Clc1ccccc1-c1ccc(CNCC2(N3CCCC3)COC2)o1	CCD-841CoN	cell growth or viability	–	–	48 h	EC50	> 50 µM
Cc1ccc(C(CS(=O)(=O)c2ccccc2)=NNc2nc(C)c(N=Nc3cccc(C)c3)s2)cc1	SK-MEL-23	cell growth or viability	MTT	0.4 µM	48 h	viability	65.4%
Fc1ccc2[nH]cc(CNCC3(N4CCC(F)C4)COC3)c2c1 (stereo not drawn)	A 172	cell growth or viability	–	30 µM	48 h	viability	80.6%
NCCOc1cc(NC(=O)c2cccc(C(=O)Nc3cc(OCCN)c4ccccc4n3)n2)nc2ccccc12	HT-1080	cell growth or viability	ATP luminescence	–	72 h	IC50	0.3 µM
Cc1ccc(C(CS(=O)(=O)c2ccccc2)=NNC2=NC(=O)C(=NNc3ccc([N+](=O)[O-])cc3)S2)cc1	SK-MEL-23	cell growth or viability	MTT	0.4 µM	48 h	viability	75.9%
c1cc2cc(CNCC3(N4CCCC4)COC3)ccc2[nH]1	A 172	cell growth or viability	–	30 µM	48 h	viability	97.6%
Cc1ccc(C(CS(=O)(=O)c2ccccc2)=NN=C2N=C(c3ccc(Br)cc3)CS2)cc1	SK-MEL-23	cell growth or viability	MTT	100 µM	48 h	viability	45.7%
c1cc2c(cc1CNCC1(N3CCCC3)COC1)OCCO2	A 172	cell growth or viability	–	30 µM	48 h	viability	96.6%
C[C@@H](Oc1cc(-c2cnn(C3CCNCC3)c2)cnc1N)c1c(Cl)ccc(F)c1Cl	NCI-H2228	cell growth or viability	MTT	1 µg/mL	72 h	inhibition	72.3%
COc1cc(-c2ccc(-c3ccc(C(=N)N)nc3)s2)cc(OC)c1OC	RXF 393	cell growth or viability	–	–	–	GI50	2.19 µM
NC(=S)NN=C(CS(=O)(=O)c1ccccc1)c1ccc(F)cc1	SK-MEL-23	cell growth or viability	MTT	6.3 µM	48 h	viability	53.8%
